Test results from ChEMBL document CHEMBL4765273 (Eur J Med Chem, 2020).

Tests used:
Influenza A virus [1] = test: Antiviral activity against Influenza A virus (A/Duck/Guangdong/674/2014 (H5N6)) group-2 infected in chicken embryo fibroblast assessed as reduction in viral infection preincubated for 1 hrs followed by fibroblast infection and measured after 72 hrs by hemagglutination titre method; type: functional, organism-based
Influenza A virus [2] = test: Antiviral activity against Influenza A virus (A/goose/Guangdong/SH7/2013(H5N1)) group-1 infected in chicken embryo fibroblast assessed as reduction in viral infection preincubated for 1 hrs followed by fibroblast infection and measured after 72 hrs by hemagglutination titre method; type: functional, organism-based
Influenza A virus [3] = test: Antiviral activity against Influenza A virus (A/chicken/Hebei/LZF/ 2014(H5N2)) group-2 infected in chicken embryo fibroblast assessed as reduction in viral infection preincubated for 1 hrs followed by fibroblast infection and measured after 72 hrs by hemagglutination titre method; type: functional, organism-based
[4] = Cytotoxicity against chicken embryo fibroblast assessed as reduction in cell viability after 48 hrs by CCK8 assay; set-up: species or system Gallus gallus; conditions: chicken embryo fibroblasts
Method in brief: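 Chicken embryo fibroblasts (1×10^5 cells/mL) were cultured 24 h at 37°C, 5% CO2, washed with serum-free DMEM, then exposed to 2-fold serial compound dilutions in 1% FBS DMEM for 48 h. CCK-8 in 1% FBS DMEM was added for 90 min and absorbance read at 450 nm. CC50 was obtained by curve fitting. Blank and cell controls were included.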

Influenza A virus [5] = test: Antiviral activity against Influenza A virus (A/goose/Jiangsu/1306/2014 (H5N8)) group-1 infected in chicken embryo fibroblast assessed as reduction in viral infection preincubated for 1 hrs followed by fibroblast infection and measured after 72 hrs by hemagglutination titre method; type: functional, organism-based
[6] = Inhibition of Influenza A virus (A/chicken/Hebei/LZF/ 2014(H5N2)) group-2 Neuraminidase N2 preincubated for 10 mins followed by MUNANA substrate addition and measured after 40 to 60 mins by fluorescence method
Method in brief: (§1)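 Virus-derived NA was preincubated 10 min at 37°C with compound in MES buffer. Fluorogenic substrate was added and the reaction run for 40–60 min at 37°C, then stopped with glycine/NaOH. Fluorescence was read at ex 365 / em 460 nm with substrate blanks subtracted. IC50 was taken from percent-inhibition dose-response curves and reported as mean ± SD of three experiments.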

[7] = Inhibition of Influenza A virus (A/goose/Guangdong/SH7/2013(H5N1)) group-1 Neuraminidase N1 preincubated for 10 mins followed by MUNANA substrate addition and measured after 40 to 60 mins by fluorescence method; method in brief: as §1
[8] = Inhibition of Influenza A virus (A/Duck/Guangdong/674/2014 (H5N6)) group-2 Neuraminidase N6 preincubated for 10 mins followed by MUNANA substrate addition and measured after 40 to 60 mins by fluorescence method; method in brief: as §1
[9] = Inhibition of Influenza A virus (A/goose/Jiangsu/1306/2014 (H5N8)) group-1 Neuraminidase N8 preincubated for 10 mins followed by MUNANA substrate addition and measured after 40 to 60 mins by fluorescence method; method in brief: as §1

SMILES | IC50 (Influenza A virus [1]) | IC50 (Influenza A virus [2]) | IC50 (Influenza A virus [3]) | CC50 at 48 h [4] | IC50 (Influenza A virus [5]) | IC50 [6] | IC50 [7] | IC50 [8] | IC50 [9]
CCC(CC)O[C@@H]1C=C(C(=O)O)C[C@H](NC(=O)/C=C/c2ccccc2)[C@H]1NC(C)=O | > 10 µM | > 10 µM | > 10 µM | > 200 µM | 5.32 µM |  |  |  | 
CCC(CC)O[C@@H]1C=C(C(=O)O)C[C@H](NCc2cccc(-c3cccs3)c2)[C@H]1NC(C)=O | 6.71 µM | 0.97 µM | 0.22 µM | > 200 µM | 0.089 µM | 12 µM | 0.0748 µM | 16.1 µM | 0.0553 µM
CCC(CC)O[C@@H]1C=C(C(=O)O)C[C@H](NS(=O)(=O)c2ccc(Cl)cc2)[C@H]1NC(C)=O | > 10 µM | > 10 µM | > 10 µM | > 200 µM | 4.76 µM |  |  |  | 
CCC(CC)O[C@@H]1C=C(C(=O)O)C[C@H](NC(=O)/C=C/c2ccc(C)cc2)[C@H]1NC(C)=O | > 10 µM | > 10 µM | > 10 µM | > 200 µM | 4.76 µM |  |  |  | 
CCC(CC)O[C@@H]1C=C(C(=O)O)C[C@H](NCc2ccc(-c3ccccc3)s2)[C@H]1NC(C)=O | 3.02 µM | 1.59 µM | 0.12 µM | > 200 µM | 0.098 µM | 1.1 µM | 0.264 µM | 1.74 µM | 0.0901 µM
CCC(CC)O[C@@H]1C=C(C(=O)O)C[C@H](NC/C=C/c2ccc(Cl)cc2)[C@H]1NC(C)=O | 3.93 µM | 0.96 µM | 0.24 µM | > 200 µM | 0.53 µM | 0.255 µM | 0.0224 µM | 0.809 µM | 0.174 µM
CCC(CC)O[C@@H]1C=C(C(=O)O)C[C@H](NC/C(C)=C/c2ccccc2)[C@H]1NC(C)=O | 3.07 µM | 0.79 µM | 0.16 µM | > 200 µM | 0.61 µM | 0.952 µM | 0.0577 µM | 5.62 µM | 0.0926 µM
CCC(CC)O[C@@H]1C=C(C(=O)O)C[C@H](NS(=O)(=O)c2ccc3ccccc3c2)[C@H]1NC(C)=O | > 10 µM | > 10 µM | > 10 µM | > 200 µM | 3.23 µM |  |  |  | 
CCC(CC)O[C@@H]1C=C(C(=O)O)C[C@H](NS(=O)(=O)c2ccc(-c3ccccc3)cc2)[C@H]1NC(C)=O | > 10 µM | > 10 µM | > 10 µM | > 200 µM | 6.79 µM |  |  |  | 
CCC(CC)O[C@@H]1C=C(C(=O)O)C[C@H](NC(=O)/C=C/c2ccc(OC)cc2)[C@H]1NC(C)=O | > 10 µM | > 10 µM | > 10 µM | > 200 µM | 8.48 µM |  |  |  | 
CCC(CC)O[C@@H]1C=C(C(=O)O)C[C@H](NC/C=C/c2ccc(OC)cc2)[C@H]1NC(C)=O | 4.07 µM | 7.56 µM | 0.21 µM | > 200 µM | 0.64 µM |  |  |  | 
CCC(CC)O[C@@H]1C=C(C(=O)O)C[C@H](NCc2ccc(-c3ccsc3)cc2)[C@H]1NC(C)=O | 5.5 µM |  | 0.1 µM | > 200 µM | 0.051 µM | 1.44 µM | 0.118 µM | 34.5 µM | 0.0781 µM
CCC(CC)O[C@@H]1C=C(C(=O)O)C[C@H](NCc2cccc(-c3ccccc3)c2)[C@H]1NC(C)=O | 4.49 µM | 0.84 µM | 0.23 µM | > 200 µM | 0.65 µM | 13.7 µM | 0.054 µM | 39.1 µM | 0.0831 µM
CCC(CC)O[C@@H]1C=C(C(=O)O)C[C@H](NS(=O)(=O)c2ccc(F)cc2)[C@H]1NC(C)=O | > 10 µM | > 10 µM | > 10 µM | > 200 µM | 4.25 µM |  |  |  | 
CCC(CC)O[C@@H]1C=C(C(=O)O)C[C@H](NCc2ccc(-c3nccs3)cc2)[C@H]1NC(C)=O | 3.23 µM | > 10 µM | 0.2 µM | > 200 µM | 0.059 µM | 7.88 µM | 0.392 µM | 9.6 µM | 0.109 µM
CCC(CC)O[C@@H]1C=C(C(=O)O)C[C@H](NC(=O)/C=C/c2cccc(C)c2)[C@H]1NC(C)=O | > 10 µM | > 10 µM | > 10 µM | > 200 µM | 4.37 µM |  |  |  | 
CCC(CC)O[C@@H]1C=C(C(=O)O)C[C@H](NC(=O)c2ccc(-c3ccccc3)cc2)[C@H]1NC(C)=O | > 10 µM | > 10 µM | > 10 µM | > 200 µM | 3.54 µM |  |  |  | 
CCC(CC)O[C@@H]1C=C(C(=O)O)C[C@H](NC/C=C/c2ccccc2OC)[C@H]1NC(C)=O | 3.07 µM | 1.2 µM | 0.13 µM | > 200 µM | 0.089 µM |  | 0.254 µM | 0.155 µM | 0.0621 µM
CCC(CC)O[C@@H]1C=C(C(=O)O)C[C@H](NS(=O)(=O)c2ccccc2)[C@H]1NC(C)=O | > 10 µM | > 10 µM | > 10 µM | > 200 µM | 4.82 µM |  |  |  | 
CCC(CC)O[C@@H]1C=C(C(=O)O)C[C@H](NC(=O)c2ccccc2)[C@H]1NC(C)=O | > 10 µM | > 10 µM | > 10 µM | > 200 µM | > 10 µM |  |  |  | 
CCC(CC)O[C@@H]1C=C(C(=O)O)C[C@H](NS(=O)(=O)c2ccc(-c3cccs3)cc2)[C@H]1NC(C)=O | 2.39 µM | 0.29 µM | 0.079 µM | > 200 µM | 0.053 µM |  |  |  | 
CCC(CC)O[C@@H]1C=C(C(=O)O)C[C@H](NC(=O)/C=C/c2ccc(F)cc2)[C@H]1NC(C)=O | > 10 µM | > 10 µM | > 10 µM | > 200 µM | 5.16 µM |  |  |  | 
CCC(CC)O[C@@H]1C=C(C(=O)O)C[C@H](NS(=O)(=O)c2ccc(C)cc2)[C@H]1NC(C)=O | > 10 µM | > 10 µM | > 10 µM | > 200 µM | 3.12 µM |  |  |  | 
NC(=O)c1ncn([C@@H]2O[C@H](CO)[C@@H](O)[C@H]2O)n1 [RIBAVIRIN] | 6.68 µM | 4.01 µM | > 10 µM | > 200 µM | 1.96 µM |  |  |  | 
